According to ChEMBL document CHEMBL3400126, “Benzo-fused lactams from a diversity-oriented synthesis (DOS) library as inhibitors of scavenger receptor BI (SR-BI)-mediated lipid uptake” (Bioorg Med Chem Lett, 2015):
One block for each compound: values may come before it.

What was measured:
[1] = target: T1, Scavenger receptor class B member 1 (Mus musculus, UniProt Q61009); test: Inhibition of mouse SR-B1 overexpressed in CHO cells assessed as inhibition of transfer of the fluorescent lipid DiI from HDL particles to cells after 3 hrs; type: cell-based
T1 sequence (Q61009 whole entry): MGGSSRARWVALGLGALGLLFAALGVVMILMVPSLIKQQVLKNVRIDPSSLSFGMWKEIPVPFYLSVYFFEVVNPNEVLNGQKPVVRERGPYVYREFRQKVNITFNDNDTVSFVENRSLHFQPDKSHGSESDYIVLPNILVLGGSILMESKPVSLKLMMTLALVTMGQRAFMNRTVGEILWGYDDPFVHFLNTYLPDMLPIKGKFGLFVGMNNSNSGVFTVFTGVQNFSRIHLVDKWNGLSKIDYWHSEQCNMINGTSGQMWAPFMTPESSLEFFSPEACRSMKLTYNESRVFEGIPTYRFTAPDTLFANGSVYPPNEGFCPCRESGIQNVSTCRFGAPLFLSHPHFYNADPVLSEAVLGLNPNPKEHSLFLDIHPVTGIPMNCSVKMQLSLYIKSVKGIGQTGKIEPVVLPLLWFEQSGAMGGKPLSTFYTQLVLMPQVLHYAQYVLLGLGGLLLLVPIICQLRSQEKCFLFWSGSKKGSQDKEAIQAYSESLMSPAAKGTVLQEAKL
How it was run: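 Primary assay: uptake of fluorescent lipid DiI from DiI-labeled HDL particles into IdlA[mSR-BI] cells, i.e. CHO cells overexpressing mouse SR-BI. Read-out is cell-associated DiI fluorescence. Compounds that quenched DiI-HDL fluorescence in a dose-dependent manner were excluded by counterscreen. 1 μM BLT-1 served as positive control.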

[2] = test system: CHO; test: Cytotoxicity against CHO cells after 24 hrs by CellTiterGlo assay; type: cell-based, Cricetulus griseus; conditions: chinese hamster
How it was run: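 IdlA[mSR-BI] cells (CHO overexpressing mouse SR-BI) incubated with compound for 24 h; cellular ATP levels read by CellTiter-Glo luminescence.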

SMILES: C[C@H](CO)N1C[C@H](C)[C@H](CN(C)S(=O)(=O)c2ccc(Cl)cc2)Oc2ccc(NC(=O)Cc3cn(C)c4ccccc34)cc2C1=O
- IC50 [1]: > 25 µM
- Activity [2]: Non-toxic

SMILES: C[C@@H]1CN([C@H](C)CO)C(=O)c2cc(NS(=O)(=O)c3ccccc3)ccc2O[C@H]1CN(C)S(=O)(=O)c1ccc(Cl)cc1
- IC50 [1]: 3.2 µM
- Activity [2]: Non-toxic

SMILES: C[C@H]1CN([C@@H](C)CO)C(=O)c2cc(NC(=O)Cc3cn(C)c4ccccc34)ccc2O[C@H]1CN(C)S(=O)(=O)c1ccc(Cl)cc1
- IC50 [1]: 12.3 µM
- Activity [2]: Non-toxic

SMILES: C[C@@H]1CN([C@H](C)CO)C(=O)c2cc(NC(=O)Cc3cn(C)c4ccccc34)ccc2O[C@H]1CN(C)S(=O)(=O)c1cccs1
- IC50 [1]: 2.4 µM
- Activity [2]: Non-toxic

SMILES: C[C@@H]1CN([C@H](C)CO)C(=O)c2cc(NC(=O)CCN3CCOCC3)ccc2O[C@H]1CN(C)S(=O)(=O)c1ccc(Cl)cc1
- IC50 [1]: 5 µM
- Activity [2]: Non-toxic

SMILES: C[C@@H]1CN([C@H](C)CO)C(=O)c2cc(NC(=O)CCCN(C)C)ccc2O[C@H]1CN(C)S(=O)(=O)c1ccc(Cl)cc1
- IC50 [1]: > 25 µM
- Activity [2]: Non-toxic

SMILES: C[C@@H]1CN([C@@H](C)CO)C(=O)c2cc(NC(=O)Cc3cn(C)c4ccccc34)ccc2O[C@@H]1CN(C)S(=O)(=O)c1ccc(Cl)cc1
- IC50 [1]: 10 µM
- Activity [2]: Non-toxic

SMILES: C[C@@H]1CN([C@H](C)CO)C(=O)c2cc(NC(=O)Cc3cn(C)c4ccccc34)ccc2O[C@H]1CN(C)C(=O)Nc1ccccc1
- IC50 [1]: 4.9 µM
- Activity [2]: Non-toxic

SMILES: C[C@@H]1CN([C@H](C)CO)C(=O)c2cc(NC(=O)C3CC3)ccc2O[C@H]1CN(C)S(=O)(=O)c1ccc(Cl)cc1
- IC50 [1]: 2.1 µM
- Activity [2]: Non-toxic

SMILES: C[C@@H]1CN([C@H](C)CO)C(=O)c2cc(NC(=O)C3CCCCC3)ccc2O[C@H]1CN(C)C(=O)c1ccc(Cl)cc1
- IC50 [1]: > 25 µM
- Activity [2]: Non-toxic

SMILES: CNC[C@@H]1Oc2ccc(NC(=O)Cc3cn(C)c4ccccc34)cc2C(=O)N([C@H](C)CO)C[C@H]1C
- IC50 [1]: > 25 µM
- Activity [2]: Non-toxic

SMILES: C[C@@H]1CN([C@H](C)CO)C(=O)c2cc(NC(=O)Cc3cn(C)c4ccccc34)ccc2O[C@@H]1CN(C)S(=O)(=O)c1ccc(Cl)cc1
- Activity [2]: Non-toxic

SMILES: C[C@@H]1CN([C@H](C)CO)C(=O)c2cc(NC(=O)C3CCCCC3)ccc2O[C@H]1CN(C)S(=O)(=O)c1cccc(Cl)c1
- Activity [2]: Non-toxic

SMILES: C[C@@H]1CN([C@H](C)CO)C(=O)c2cc(NC(=O)Cn3cnnn3)ccc2O[C@H]1CN(C)S(=O)(=O)c1ccc(Cl)cc1
- IC50 [1]: 10 µM
- Activity [2]: Non-toxic

SMILES: COc1ccc(CN(C)C[C@@H]2Oc3ccc(NC(=O)Cc4cn(C)c5ccccc45)cc3C(=O)N([C@H](C)CO)C[C@H]2C)cc1
- IC50 [1]: 2.6 µM
- Activity [2]: Non-toxic

SMILES: C[C@@H]1CN([C@H](C)CO)C(=O)c2cc(NC(=O)Cc3cn(C)c4ccccc34)ccc2O[C@H]1CN(C)C
- IC50 [1]: 18 µM
- Activity [2]: Non-toxic

SMILES: Cc1noc(C)c1NC(=O)Nc1ccc2c(c1)C(=O)N([C@H](C)CO)C[C@@H](C)[C@H](CN(C)S(=O)(=O)c1ccc(Cl)cc1)O2
- IC50 [1]: 7.1 µM
- Activity [2]: Non-toxic

SMILES: C[C@@H]1CN([C@H](C)CO)C(=O)c2cc(NC(=O)Cc3cn(C)c4ccccc34)ccc2O[C@H]1CN(C)CC1CCCCC1
- IC50 [1]: 9.2 µM
- Activity [2]: Non-toxic

SMILES: COC[C@@H](C)N1C[C@@H](C)[C@H](CN(C)S(=O)(=O)c2ccc(Cl)cc2)Oc2ccc(NC(=O)NC(C)C)cc2C1=O
- IC50 [1]: 8 µM
- Activity [2]: Non-toxic

SMILES: C[C@@H]1CN([C@H](C)CO)C(=O)c2cc(NC(=O)Cc3cn(C)c4ccccc34)ccc2O[C@H]1CN(C)S(C)(=O)=O
- IC50 [1]: 9.9 µM
- Activity [2]: Non-toxic

SMILES: C[C@@H]1CN([C@H](C)CO)C(=O)c2cc(NS(=O)(=O)c3ccc(F)cc3)ccc2O[C@H]1CN(C)S(=O)(=O)c1ccc(Cl)cc1
- IC50 [1]: 14 µM
- Activity [2]: Non-toxic

SMILES: C[C@@H]1CN([C@H](C)CO)C(=O)c2cc(NC(=O)Nc3ccccc3)ccc2O[C@H]1CN(C)S(=O)(=O)c1ccc(Cl)cc1
- IC50 [1]: > 25 µM
- Activity [2]: Non-toxic

SMILES: C[C@@H]1CN([C@H](C)CO)C(=O)c2cc(NC(=O)Cc3cn(C)c4ccccc34)ccc2O[C@H]1CN(C)C(=O)NC1CCCCC1
- IC50 [1]: 9.2 µM
- Activity [2]: Non-toxic

SMILES: C[C@@H]1CN([C@H](C)CO)C(=O)c2cc(NS(C)(=O)=O)ccc2O[C@H]1CN(C)S(=O)(=O)c1ccc(Cl)cc1
- IC50 [1]: 1.6 µM
- Activity [2]: Non-toxic

SMILES: C[C@@H]1CN([C@H](C)CO)C(=O)c2cc(NC(=O)Cc3cn(C)c4ccccc34)ccc2O[C@H]1CN(C)Cc1ccc(Cl)c(Cl)c1
- IC50 [1]: > 25 µM
- Activity [2]: Non-toxic

SMILES: COc1ccc(S(=O)(=O)N(C)C[C@@H]2Oc3ccc(NC(=O)Cc4cn(C)c5ccccc45)cc3C(=O)N([C@H](C)CO)C[C@H]2C)cc1
- IC50 [1]: 2 µM
- Activity [2]: Non-toxic

SMILES: C[C@H]1CN([C@@H](C)CO)C(=O)c2cc(NC(=O)Cc3cn(C)c4ccccc34)ccc2O[C@@H]1CN(C)S(=O)(=O)c1ccc(Cl)cc1
- IC50 [1]: 17.4 µM
- Activity [2]: Non-toxic

SMILES: C[C@@H]1CN([C@H](C)CN)C(=O)c2cc(NC(=O)Cc3cn(C)c4ccccc34)ccc2O[C@H]1CN(C)S(=O)(=O)c1ccc(Cl)cc1
- IC50 [1]: > 25 µM
- Activity [2]: Non-toxic

SMILES: C[C@@H]1CN([C@H](C)CO)C(=O)c2cc(NC(=O)Cc3cn(C)c4ccccc34)ccc2O[C@H]1CN(C)Cc1ccccc1
- IC50 [1]: 1.6 µM
- Activity [2]: Non-toxic

The remaining compounds from weak to strong by IC50 [1], led by results:

- IC50 [1]: 1.3 µM
SMILES: C[C@@H]1CN([C@H](C)CO)C(=O)c2cc(NC(=O)Cc3cn(C)c4ccccc34)ccc2O[C@H]1CN(C)Cc1ccncc1
- Activity [2]: Non-toxic

- IC50 [1]: 0.91 µM
SMILES: C[C@@H]1CN([C@@H](C)CO)C(=O)c2cc(NC(=O)Cc3cn(C)c4ccccc34)ccc2O[C@H]1CN(C)S(=O)(=O)c1ccc(Cl)cc1
- Activity [2]: Non-toxic

- IC50 [1]: 0.89 µM
SMILES: C[C@@H]1CN([C@H](C)CO)C(=O)c2cc(NC(=O)Cc3cn(C)c4ccccc34)ccc2O[C@H]1CN(C)Cc1ccc2c(c1)OCO2
- Activity [2]: Non-toxic

- IC50 [1]: 0.65 µM
SMILES: C[C@@H]1CN([C@H](C)CO)C(=O)c2cc(NC(=O)Cc3cn(C)c4ccccc34)ccc2O[C@H]1CN(C)Cc1ccc(C(F)(F)F)cc1
- Activity [2]: Non-toxic

- IC50 [1]: 0.63 µM
SMILES: C[C@@H]1CN([C@H](C)CO)C(=O)c2cc(N(C)C)ccc2O[C@H]1CN(C)S(=O)(=O)c1ccc(Cl)cc1
- Activity [2]: Non-toxic

- IC50 [1]: 0.56 µM
SMILES: C[C@@H]1CN([C@H](C)CO)C(=O)c2cc(NC(=O)Cc3cn(C)c4ccccc34)ccc2O[C@H]1CN(C)S(=O)(=O)c1ccc(F)cc1
- Activity [2]: Non-toxic

- IC50 [1]: 0.35 µM
SMILES: C[C@@H]1CN([C@H](C)CO)C(=O)c2cc(NC(=O)NC3CCCCC3)ccc2O[C@H]1CN(C)S(=O)(=O)c1ccc(Cl)cc1
- Activity [2]: Non-toxic

- IC50 [1]: 0.3 µM
SMILES: COc1ccc(NC(=O)Nc2ccc3c(c2)C(=O)N([C@H](C)CO)C[C@@H](C)[C@H](CN(C)S(=O)(=O)c2ccc(Cl)cc2)O3)cc1
- Activity [2]: Non-toxic

- IC50 [1]: 0.22 µM
SMILES: C[C@@H]1CN([C@H](C)CO)C(=O)c2cc(NC(=O)Cc3cn(C)c4ccccc34)ccc2O[C@H]1CN(C)S(=O)(=O)c1ccccc1
- Activity [2]: Non-toxic

- IC50 [1]: 0.19 µM
SMILES: Cc1noc(C)c1S(=O)(=O)Nc1ccc2c(c1)C(=O)N([C@H](C)CO)C[C@@H](C)[C@H](CN(C)S(=O)(=O)c1ccc(Cl)cc1)O2
- Activity [2]: Non-toxic

- IC50 [1]: 0.18 µM
SMILES: C[C@@H]1CN([C@H](C)CO)C(=O)c2cc(NC(=O)C3CCCCC3)ccc2O[C@H]1CN(C)S(=O)(=O)c1ccccc1Cl
- Activity [2]: Non-toxic

- IC50 [1]: 0.092 µM
SMILES: C[C@@H]1CN([C@H](C)CO)C(=O)c2cc(NC(=O)Nc3ccc(F)cc3)ccc2O[C@H]1CN(C)S(=O)(=O)c1ccc(Cl)cc1
- Activity [2]: Non-toxic

- IC50 [1]: 0.054 µM
SMILES: C[C@@H]1CN([C@H](C)CO)C(=O)c2cc(NC(=O)C3CCCCC3)ccc2O[C@H]1CN(C)S(=O)(=O)c1ccc(Cl)cc1
- Activity [2]: Non-toxic
